Data reported in ChEMBL document CHEMBL3580547, “Novel Pyrazole Derivatives Effectively Inhibit Osteoclastogenesis, a Potential Target for Treating Osteoporosis” (J Med Chem, 2015).
Each block holds one compound with its values, some of them ahead of it. Calls of active or inactive are those of the source. No cut-off for these calls is given here.

Legend:
[1] = cells; details: Rattus norvegicus, Sprague-Dawley, Osteoclast, 120 h, read-out: INH
[2] = test system: Osteoclast; details: Rattus norvegicus, Sprague-Dawley, 10 uM
[3] = test system: RAW264.7; experiment: Inhibition of osteoclast formation in mouse RAW264.7 cells; type: functional, cell-based
[4] = test system: Osteoclast; experiment: Effect on osteoclast formation from RANKL/M-CSF-stimulated Sprague-Dawley rat bone marrow-derived preosteoclasts at 10 uM treated for 3 days post 5 days RANKL/M-CSF stimulation measured on day 8 by inverted microscopic analysis relative to control; type: functional, cell-based
[5] = Cytotoxicity against cranium-derived preosteoblasts (unknown origin) assessed as inhibition of bone mineralized nodule formation after 2 weeks by alizarin red staining assay in presence of beta-glycerophosphate and L-ascorbic acid; type: cell-based; details: osteoblast, 336 h
Summary of the method: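 Cranium-derived preosteoblasts were grown in α-MEM with 10% FBS. Mineralisation was induced with 10 mM β-glycerophosphate and 50 μg/mL L-ascorbic acid, with or without compound, for 2 weeks. Cells were fixed in ice-cold 75% ethanol for 30 min and stained with 40 mM alizarin red (pH 4.2). Stain was quantified at 550 nm against a standard curve.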

[6] = biological target: T1, Tumor necrosis factor ligand superfamily member 11 (Mus musculus) (UniProt O35235); experiment: Antiosteoclastogenic activity in ICR mouse bone marrow-derived preosteoclasts assessed as inhibition of RANKL/M-CSF-induced osteoclast formation at 10 uM after 5 days by TRAP staining; type: functional, cell-based
T1 sequence (whole entry): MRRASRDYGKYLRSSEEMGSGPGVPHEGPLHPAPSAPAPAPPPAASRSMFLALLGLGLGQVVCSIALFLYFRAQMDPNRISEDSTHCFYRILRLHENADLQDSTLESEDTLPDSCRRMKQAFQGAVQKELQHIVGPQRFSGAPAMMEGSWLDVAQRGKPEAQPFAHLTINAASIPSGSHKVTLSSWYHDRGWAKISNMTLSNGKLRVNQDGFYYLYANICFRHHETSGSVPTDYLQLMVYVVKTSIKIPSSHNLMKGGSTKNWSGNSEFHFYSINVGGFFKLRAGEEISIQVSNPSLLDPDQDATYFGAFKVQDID
Summary of the method: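 They were plated at 10⁶ cells/well with RANKL (50 ng/mL), M-CSF (20 ng/mL) and compound for 5 days. Cells were fixed in 4% paraformaldehyde and TRAP-stained for 1 h at 37 °C. TRAP-positive cells with ≥3 nuclei were counted as osteoclasts.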

[7] = test system: Osteoclast; experiment: Antiosteoclastogenic activity in Sprague-Dawley rat bone marrow-derived preosteoclasts assessed as inhibition of RANKL/M-CSF-induced osteoclast formation treated on day 1 measured over day 1 to day 3 by TRAP staining; type: functional, cell-based
Summary of the method: (§1)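 Rat bone-marrow preosteoclasts were cultured with RANKL 50 ng/mL and M-CSF 20 ng/mL. Compound (10 μM) was added during defined day windows, with days 3−5 taken as the late phase. Osteoclasts were scored by TRAP staining as TRAP-positive cells with ≥3 nuclei (N = 3).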

[8] = test system: Osteoclast; experiment: Antiresorptive activity in RANKL/M-CSF-stimulated Sprague-Dawley rat bone marrow-derived preosteoclasts assessed as inhibition of osteoclast resorption area at 10 uM treated for 3 days post 5 days RANKL/M-CSF stimulation measured on day 8 by inverted microscopic analysis; type: functional
Summary of the method: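 Rat bone-marrow preosteoclasts were seeded at 10⁶ cells/well on resorbable assay plates with RANKL 50 ng/mL and M-CSF 20 ng/mL for 5 days. Both factors were then removed and compound was added for another 3 days. Cells were stripped with 1 N NaOH, and resorbed areas were photographed under an inverted microscope and quantified by image analysis.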

[9] = Cytotoxicity against Sprague-Dawley rat bone marrow-derived preosteoclasts assessed as cell viability at 10 uM incubated for 5 days measured on day 8 by MTT assay in presence of M-CSF; type: cell-based; details: osteoclast, 120 h
Summary of the method: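 Nonadherent bone-marrow preosteoclasts were seeded at 10⁶ cells/well with M-CSF 20 ng/mL for 3 days, then treated with compound for another 5 days. After washing, cells were given MTT at 0.5 mg/mL in α-MEM for 60 min at 37 °C. Formazan was dissolved in DMSO and absorbance read at 550 nm.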

[10] = test system: Mus musculus; experiment: Antiosteoporosis activity in ovariectomized ICR mouse assessed as inhibition of ovariectomy-induced reduction of trabecular bone number at 10 mg/kg, sc administered for 5 days/week for 30 days measured on day 30 by microcomputed tomographic analysis; type: functional, organism-based; details: Trabecula
Summary of the method: (§2)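 Female ICR mice (12 weeks old) were bilaterally ovariectomized or sham-operated. Starting 2 days post-surgery, they were dosed s.c. at 10 mg/kg, 5 days/week, or given vehicle for 30 days. Tibiae were fixed in 4% paraformaldehyde and scanned by μCT. BV/TV, Tb.N and Tb.Th were quantified 0.5−1.5 mm distal to the proximal growth plate.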

[11] = biological target: Transcription factor p65 (Mus musculus) (UniProt Q04207); experiment: Inhibition of RANKL-induced P65 phosphorylation in mouse RAW264.7 cells at 10 uM preincubated for 2 hrs followed by RANKL induction measured over 60 mins by Western blot analysis; type: cell-based
Summary of the method: (§3)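 Confluent RAW264.7 cells were pretreated with compound (10 μM) for 2 h, then stimulated with RANKL 50 ng/mL for various times. Lysates (30 μg protein per lane) were run on 10% SDS gels and transferred to PVDF. Blots were probed overnight at 4 °C with antibodies to phospho- and total IKKα/β and p65, with actin as control, followed by HRP secondary antibodies.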

[12] = biological target: T1, Tumor necrosis factor ligand superfamily member 11 (Mus musculus); experiment: Inhibition of RANKL-induced IKK phosphorylation in mouse RAW264.7 cells at 10 uM preincubated for 2 hrs followed by RANKL induction measured over 60 mins by Western blot analysis; type: cell-based
Summary of the method: as §3

[13] = test system: Mus musculus; experiment: Antiosteoporosis activity in ovariectomized ICR mouse assessed as inhibition of ovariectomy-induced reduction of trabecular bone number at 10 mg/kg, sc administered for 5 days/week for 30 days measured on day 30 by Hematoxylin and eosin staining; type: functional, organism-based; details: Trabecula
Summary of the method: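 Ovariectomized or sham-operated female ICR mice were dosed s.c. at 10 mg/kg, 5 days/week, for 30 days. Tibiae taken on day 30 were fixed in 4% paraformaldehyde at 4 °C for 48 h and decalcified in 10% Na2EDTA at 4 °C for 14 days. They were then paraffin-embedded, cut longitudinally at 4 μm and stained with hematoxylin−eosin.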

[14] = test system: Mus musculus; experiment: Antiosteoporosis activity in ovariectomized ICR mouse assessed as inhibition of ovariectomy-induced C-terminal telopeptides of type-1 collagen level in serum at 10 mg/kg, sc administered for 5 days/week for 30 days measured on day 30 by enzyme immunoassay; type: functional, organism-based
Summary of the method: (§4)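 Twelve-week-old female ICR mice were bilaterally ovariectomized under isoflurane, with sham-operated controls. From 2 days after surgery, mice received s.c. compound or vehicle 5 days/week for 30 days. On day 30, serum was prepared by centrifugation at 1500g for 15 min. CTx was measured with a RatLaps EIA (N = 8) and osteocalcin with a Rat-MID osteocalcin EIA (N = 9).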

[15] = test system: Mus musculus; experiment: Antiosteoporosis activity in ovariectomized ICR mouse assessed as inhibition of ovariectomy-induced reduction of trabecular bone volume relative to tissue volume at 10 mg/kg, sc administered for 5 days/week for 30 days measured on day 30 by microcomputed tomographic analysis; type: functional, organism-based; details: Trabecula
Summary of the method: as §2

[16] = test system: Mus musculus; experiment: Antiosteoporosis activity in ovariectomized ICR mouse assessed as inhibition of ovariectomy-induced reduction of trabecular thickness at 10 mg/kg, sc administered for 5 days/week for 30 days measured on day 30 by microcomputed tomographic analysis; type: functional, organism-based; details: Trabecula
Summary of the method: as §2

[17] = test system: Osteoclast; experiment: Antiosteoclastogenic activity in Sprague-Dawley rat bone marrow-derived preosteoclasts assessed as inhibition of RANKL/M-CSF-induced osteoclast formation treated on day 3 post RANKL/M-CSF induction measured over day 3 to day 5 by TRAP staining; type: functional, cell-based
Summary of the method: as §1

[18] = Cytotoxicity against cranium-derived preosteoblasts (unknown origin) assessed as effect on cell viability after 24 hrs by MTT assay; type: cell-based; details: osteoblast
Summary of the method: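 Osteoblasts were plated for 24 h, then exposed to compound for another 24 h. Viability was measured by MTT at 0.5 mg/mL in α-MEM for 60 min at 37 °C, with DMSO solubilisation and absorbance at 550 nm.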

[19] = test system: Mus musculus; experiment: Antiosteoporosis activity in ovariectomized ICR mouse assessed as inhibition of ovariectomy-induced osteocalcin level in serum at 10 mg/kg, sc administered for 5 days/week for 30 days measured on day 30 by enzyme immunoassay; type: functional, organism-based
Summary of the method: as §4

Chain of Transcription factor p65 (Mus musculus) (Q04207 whole entry): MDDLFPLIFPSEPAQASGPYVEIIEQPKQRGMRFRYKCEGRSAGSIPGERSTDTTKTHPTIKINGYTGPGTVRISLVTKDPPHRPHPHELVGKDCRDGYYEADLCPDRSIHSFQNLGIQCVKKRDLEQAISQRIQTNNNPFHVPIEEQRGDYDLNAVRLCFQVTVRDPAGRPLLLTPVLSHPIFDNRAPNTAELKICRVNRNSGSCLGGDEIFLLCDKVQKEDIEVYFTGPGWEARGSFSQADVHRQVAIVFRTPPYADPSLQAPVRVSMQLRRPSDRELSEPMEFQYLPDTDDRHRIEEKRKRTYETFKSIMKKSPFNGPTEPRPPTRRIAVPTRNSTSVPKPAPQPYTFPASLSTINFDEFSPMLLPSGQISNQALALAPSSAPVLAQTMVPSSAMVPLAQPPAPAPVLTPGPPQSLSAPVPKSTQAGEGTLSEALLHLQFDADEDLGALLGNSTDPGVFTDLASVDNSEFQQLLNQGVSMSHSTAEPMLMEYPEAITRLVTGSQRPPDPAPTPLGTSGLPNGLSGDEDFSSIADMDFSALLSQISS

SMILES: OCCc1ccc(-c2nn(Cc3ccccc3)c3ccccc23)o1
inhibition at 10 µM [1]: 20%

SMILES: NCCCC(O)(P(=O)(O)O)P(=O)(O)O
inhibition [2]: Active

SMILES: CC(C)(C)C(=O)OCc1ccc(-c2nn(Cc3ccccc3)c3ccccc23)o1
inhibition at 10 µM [1]: 20%

SMILES: CON(C)C(=O)c1ccc(-c2nn(Cc3ccccc3)c3ccccc23)o1
inhibition at 10 µM [1]: 20%

SMILES: O=C(O)c1ccc(-c2nn(Cc3ccccc3)c3ccccc23)o1
inhibition at 10 µM [1]: 20%

SMILES: CC(=O)c1ccc(-c2nn(Cc3ccccc3)c3ccccc23)o1
inhibition at 10 µM [1]: 20%

SMILES: CC(=O)OCc1ccc(-c2nn(Cc3ccccc3)c3ccccc23)o1
inhibition at 10 µM [1]: 20%

inhibition [11]: Active
SMILES: CN(C)CCOC(=O)c1ccc(-c2nn(Cc3ccccc3)c3ccccc23)o1
inhibition [3]: Active | Activity [4]: inactive | Activity [5]: Non-toxic | inhibition [6]: Active | inhibition [7]: Dose-dependent effect | inhibition at 10 µM [8]: > 75% | Activity [9]: Non-toxic | inhibition [10]: Active | inhibition [12]: Active | inhibition [13]: Active | inhibition [14]: Active | inhibition [15]: Active | inhibition [16]: Active | inhibition [17]: Dose-dependent effect | inhibition at 10 µM [1]: > 90% | Activity [18]: Non-toxic | inhibition [19]: Active
